Laboratory results from ChEMBL document CHEMBL1131030, “Synthesis and evaluation of a series of novel 2-[(4-chlorophenoxy)methyl]benzimidazoles as selective neuropeptide Y Y1 receptor antagonists” (J Med Chem, 1998).

Columns and labels:
[1] = target: T1, Neuropeptide Y receptor type 1 (Homo sapiens, UniProt P25929); test: In vitro binding affinity towards human neuropeptide Y receptor type 1, determined by measuring its ability to displace [125]peptide YY
T1 sequence (P25929 whole entry): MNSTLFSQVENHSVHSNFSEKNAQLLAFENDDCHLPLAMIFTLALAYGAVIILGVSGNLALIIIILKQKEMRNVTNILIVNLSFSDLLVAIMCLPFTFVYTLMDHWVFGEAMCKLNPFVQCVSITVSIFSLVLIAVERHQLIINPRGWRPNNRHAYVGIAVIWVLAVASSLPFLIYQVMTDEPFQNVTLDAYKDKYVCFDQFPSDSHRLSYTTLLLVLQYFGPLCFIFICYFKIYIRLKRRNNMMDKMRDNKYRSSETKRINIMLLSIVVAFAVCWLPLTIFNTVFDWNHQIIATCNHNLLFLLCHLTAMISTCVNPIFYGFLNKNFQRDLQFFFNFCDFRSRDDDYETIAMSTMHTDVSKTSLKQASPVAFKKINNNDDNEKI

[2] = tested on: SK-N-MC; test: In vitro functional activity determined by its ability to antagonize 1 nM NPYs inhibition of forskolin -stimulated cyclic AMP accumulation in SK-N-MC cells; type: cell-based, Homo sapiens
In short: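 SK-N-MC cells were stimulated with forskolin. NPY (1 nM) and antagonist were added at the same time and incubated for only 15 min, to avoid receptor desensitization. Read-out was reversal of the NPY-induced inhibition of cAMP accumulation.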

`Clc1ccc(OCc2nc3c(OCCC4CCNCC4)cccc3n2CCCC2CCCNC2)cc1` (configuration not stated) showed a Ki [1] of 7 nM and a Ki [2] of 15 nM.
`N=C(N)NCCCC(NC(=O)C(c1ccccc1)c1ccccc1)C(=O)NCc1ccc(O)cc1` (configuration not stated) gave a Ki [2] of 11 nM.
`Clc1ccc(OCc2nc3c(OCCCN4CCCCC4)cccc3n2CCCC2CCCNC2)cc1` (configuration not stated) showed a Ki [1] of 1.7 nM and a Ki [2] of 2.7 nM.
Molecule `Clc1ccc(OCc2nc3c(OCCCC4CCCCN4)cccc3n2CCCC2CCCNC2)cc1` (configuration not stated) has a Ki [1] of 16 nM and a Ki [2] of 53 nM.
`Cc1cccc2c1nc(COc1ccc(Cl)cc1)n2CCCC1CCCNC1` (configuration not stated) was tested, and the Ki [1] was 97 nM.
Molecule `Clc1ccc(OCc2nc3c(OCCC4CCCNC4)cccc3n2CCCC2CCCNC2)cc1` (configuration not stated) has a Ki [1] of 18 nM and a Ki [2] of 91 nM.
In the case of `Cc1ccc2c(c1)nc(COc1ccc(Cl)cc1)n2CCCC1CCCNC1.Cc1ccc2nc(COc3ccc(Cl)cc3)n(CCCC3CCCNC3)c2c1` (configuration not stated), the Ki [1] is reported as 1290 nM.
Work on `Clc1ccc(OCc2nc3ccccc3n2CCCC2CCCCN2)cc1` (configuration not stated) yielded a Ki [1] of 3230 nM.
For `Clc1ccc(OCc2nc3ccccc3n2CCC2CCCCN2)cc1` (configuration not stated), the Ki [1] was 7860 nM.
With `Clc1ccc(OCc2nc3ccccc3n2CCC2CCNCC2)cc1` the Ki [1] was 940 nM.
In the case of `Oc1cccc2c1nc(COc1ccc(Cl)cc1)n2CCCC1CCCNC1` (configuration not stated), the Ki [1] is reported as 5300 nM.
Work on `Clc1ccc(OCc2nc3c(OCCCC4CCNCC4)cccc3n2CCCC2CCCNC2)cc1` (configuration not stated) yielded a Ki [1] of 152 nM and a Ki [2] of 119 nM.
In the case of `Clc1ccc(OCc2nc3ccccc3n2CCCC2CCCNC2)cc1` (configuration not stated), the Ki [1] is reported as 700 nM.
`Clc1ccc(OCc2nc3c(OCCCC4CCCNC4)cccc3n2CCCC2CCCNC2)cc1` (configuration not stated) showed a Ki [1] of 30 nM and a Ki [2] of 77 nM.
`Clc1ccc(OCc2nc3c(OCCC4CCCCN4)cccc3n2CCCC2CCCNC2)cc1` (configuration not stated) was tested, and the Ki [1] was 29 nM.
`Clc1ccc(OCc2nc3ccccc3n2CCC2CCCNC2)cc1` (configuration not stated) showed a Ki [1] of 1280 nM.
Molecule `Clc1ccc(OCc2nc3ccccc3n2CCCN2CCCCC2)cc1` has a Ki [1] of 7020 nM.
With `Clc1ccc(OCc2nc3c(OCCN4CCCCC4)cccc3n2CCCC2CCCNC2)cc1` (configuration not stated) the Ki [1] was 43 nM and the Ki [2] was 240 nM.
For `Clc1ccc(OCc2nc3ccccc3n2CCCCC2CCCNC2)cc1` (configuration not stated), the Ki [1] was 1210 nM.
In the case of `Clc1ccc(OCc2nc3c(OCCC[C@H]4CCCNC4)cccc3n2CCC[C@H]2CCCNC2)cc1`, the Ki [1] is reported as 41 nM and the Ki [2] is reported as 153 nM.
In the case of `Clc1ccc(OCc2nc3c(OCCC[C@@H]4CCCNC4)cccc3n2CCC[C@@H]2CCCNC2)cc1`, the Ki [1] is reported as 6 nM and the Ki [2] is reported as 87 nM.
For `Clc1ccc(OCc2nc3c(OCCC[C@@H]4CCCNC4)cccc3n2CCC[C@H]2CCCNC2)cc1`, the Ki [1] was 17 nM and the Ki [2] was 65 nM.
`Clc1ccc(OCc2nc3ccccc3n2CCCC2CCNCC2)cc1` was tested, and the Ki [1] was 980 nM.
`Clc1ccc(OCc2nc3c(OCCC[C@H]4CCCNC4)cccc3n2CCC[C@@H]2CCCNC2)cc1` showed a Ki [1] of 27 nM and a Ki [2] of 137 nM.
With `Clc1ccc(OCc2nc3ccccc3n2CCN2CCCCC2)cc1` the Ki [1] was over 100000 nM.
`Cc1cccc2nc(COc3ccc(Cl)cc3)n(CCCC3CCCNC3)c12` (configuration not stated) was tested, and the Ki [1] was 400 nM.
